Ten compounds from ChEMBL document CHEMBL1123063, “Mechanism-based inactivation of N-arylhydroxamic acid N,O-acyltransferase by 7-substituted-N-hydroxy-2-acetamidofluorenes” (J Med Chem, 1985) can be followed below.

In general, kinact/KI refers to the second-order rate constant of inactivation. In general, kinact refers to the maximal first-order rate at which the target is inactivated. Broadly, the pKd is the Kd on a negative log10 scale, so that one unit is a factor of ten.

pKd: −log10 of the molar value.

Data set [1] concerns Cricetinae gen. sp. Put plainly: Percent protection from inactivation of AHAT was determined using guanosine phosphate. Format: functional, Cricetulus griseus. Set-up: concentration or dose not given beside the values. In short, it runs like this:
(§1)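 Run as in the inactivation kinetics: hamster hepatic AHAT was preincubated at 37 °C with a saturating inactivator concentration for 2–20 min (to maximal inactivation). Nucleophile was present at 10 mM (L-cysteine, L-methionine, glutathione, guanosine phosphate) or tRNA at 1 mg/mL. Remaining AAB transacetylation activity was then measured. Protection = percent remaining activity with minus without nucleophile. Mean ± SE of three experiments.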

Data set [2] has as its system Hamster. The data set is described as follows: Activity measured as 4-aminoazobenzene (AAB) transacetylation rate with partially purified hamster hepatic enzyme. In kind it is ADME. The note with it: cricetinae, in vitro. In short, it runs like this: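 Hamster liver (male golden Syrian) 105000g supernatant, ammonium sulfate-fractionated (two- to three-fold), in 0.05 M sodium pyrophosphate pH 7, 1 mM DTT with KCl. 2-min 37 °C equilibration, then hydroxamic acid plus AAB added. Final: 1.0 mM donor, 0.15 mM AAB, 1.0 mg/mL protein, 2.0 min (exceptions: 0.5–0.6 mM donor, 3.5 min). TCA/EtOH stop, A497. Mean ± SE, N = 15–30.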

Data set [3] relates to Cricetinae gen. sp. Put plainly: Percent protection from inactivation of AHAT was determined using glutathione. In kind it is functional, Cricetulus griseus. More on the design: concentration or dose not given beside the values. In outline: as §1
The nature of data set [4]: Ratio of apparent inactivation rate constant to apparent dissociation (binding) rate constant was determined.
Data set [5] concerns Cricetinae gen. sp. The data set is described as follows: Percent protection from inactivation of AHAT was determined using t-RNA. Set-up: concentration or dose not given beside the values. Format: functional, Cricetulus griseus. In outline: as §1
The test system of data set [6] is Cricetinae gen. sp. The data set is described as follows: Percent protection from inactivation of AHAT was determined using L-methionine. More on the design: concentration or dose not given beside the values. In kind it is functional, Cricetulus griseus. In outline: as §1
Data set [7] relates to Cricetinae gen. sp. Put plainly: Percent protection from inactivation of AHAT was determined using L-cysteine. In kind it is functional, Cricetulus griseus. Set-up: concentration or dose not given beside the values. In outline: as §1
Data set [8] is described as follows: Apparent inactivation rate constant was evaluated. In outline: (§2)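 Partially purified hamster hepatic AHAT was preincubated at 37 °C in pyrophosphate buffer pH 7, 1 mM DTT, KCl, with five inactivator concentrations (0.005–1.0 mM final) for five preincubation periods (1–15 min). Remaining AAB transacetylation activity was then assayed. kobsd came from semilog plots of percent remaining activity vs. time. k_i and K_D came from double-reciprocal plots of kobsd vs. concentration. Three experiments, each in triplicate.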

Data set [9] in a line: Apparent dissociation (binding) rate constant was evaluated. In kind it is ADME. In outline:
as §2

In data set [10] the test system is N-arylhydroxamic acid N,O-acyltransferase (Mesocricetus auratus). Put plainly: Percent protection from inactivation of AHAT was determined using glutathione.
Data set [11] has the same test system. Put plainly: Percent protection from inactivation of AHAT was determined using L-methionine.
For data set [12] the test system is unchanged. The data set is described as follows: Percent protection from inactivation of AHAT was determined using t-RNA.
The test system is the same in data set [13]. Put plainly: Percent protection from inactivation of AHAT was determined using L-cysteine.
For data set [14] the test system is unchanged. Put plainly: Percent protection from inactivation of AHAT was determined using guanosine phosphate.

In the case of `COc1ccc2c(c1)Cc1cc(N(O)C(C)=O)ccc1-2`, the Protection in data set [1] was found to be 54.9%; in data set [3], 46.1%; in data set [5] it was 32.2%; in data set [6] it was 28.3%; in data set [7] it was 47.6%. The compound also yielded a Rate in data set [2] of 10.9 nmol/mg/min. The kinact/KI in data set [4] came out at 1770 M⁻¹ s⁻¹. Also, the kinact in data set [8] came to 3.73 min⁻¹. Also, in data set [9], the pKd is 4.45.

Consider `CC(=O)c1ccc2c(c1)Cc1cc(N(O)C(C)=O)ccc1-2`, for which the Protection turned out to be 1.4% in [1]; 26.3% in data set [3]; 8.3% in data set [5]; 0.3% in [6]; 32.4% in data set [7]. The Rate in data set [2] was 13.7 nmol/mg/min. In addition, in [4], the kinact/KI is 10400 M⁻¹ s⁻¹. Further, in data set [8], the kinact was 0.25 min⁻¹. Further, the pKd in data set [9] was 6.40.

Regarding `CC(=O)N(O)c1ccc2c(c1)Cc1ccccc1-2`, the Protection came out at 34.9% in data set [1]; 15.7% in data set [3]; 1.9% in [5]; 23.1% in data set [6]; 39.1% in data set [7]. Moreover, the Rate in [2] was 20.9 nmol/mg/min. Further, the kinact/KI in [4] worked out at 360 M⁻¹ s⁻¹. Also, the kinact in [8] is 1.95 min⁻¹. Moreover, the negative-log Kd (pKd) in data set [9] is 4.05.

Consider `CC(=O)N(O)c1ccc2c(c1)Cc1cc(C#N)ccc1-2`, for which the Protection in data set [1] was determined as 5.9%; in [3], 30.5%; in data set [5], 2.9%; in [6], 8%; in data set [7], 35.9%. In [2], the Rate is 16.5 nmol/mg/min. In data set [4], the kinact/KI stood at 37.5 M⁻¹ s⁻¹. For the same compound, in [8], the kinact amounted to 0.09 min⁻¹. For the same compound, in [9], the negative logarithm of the Kd (pKd) was 4.40.

In data set [2], `CC(=O)N(O)c1ccc2c(c1)Cc1cc(Cl)ccc1-2` yielded a Rate of 20.1 nmol/mg/min. In [4], the kinact/KI amounted to 258 M⁻¹ s⁻¹. Moreover, the inactivation rate constant (kinact) in [8] was 0.76 min⁻¹. The pKd in data set [9] is 4.31.

`CC(=O)N(O)c1ccc2c(c1)Cc1cc(I)ccc1-2` showed a Rate in data set [2] of 5.3 nmol/mg/min. For the same compound, the kinact/KI in data set [4] turned out to be 2900 M⁻¹ s⁻¹. The kinact in [8] turned out to be 0.07 min⁻¹. For the same compound, in data set [9], the pKd was 6.40.

`CCOc1ccc2c(c1)Cc1cc(N(O)C(C)=O)ccc1-2` registered a Rate in data set [2] of 9.6 nmol/mg/min. Besides, the kinact/KI in [4] was determined as 2940 M⁻¹ s⁻¹. The Protection in data set [10] stood at 39.4%; in data set [11], 43.3%; in [12], 19.2%; in [13], 34.2%; in data set [14], 21.3%. In data set [8], the maximal inactivation rate constant (kinact) is 0.67 min⁻¹. For the same compound, the pKd in data set [9] was 5.42.

With `CCCCOc1ccc2c(c1)Cc1cc(N(O)C(C)=O)ccc1-2`, the Protection is 18.9% in [1]; 6% in [3]; 18% in data set [5]; 8.1% in [6]; 9.3% in data set [7]. The same compound gave a Rate in data set [2] of 4.6 nmol/mg/min. Besides, the kinact/KI in data set [4] was 1690 M⁻¹ s⁻¹. The kinact in data set [8] was 0.58 min⁻¹. Further, in data set [9], the pKd was 5.24.

Take `CC(=O)N(O)c1ccc2c(c1)Cc1cc(F)ccc1-2`: the Protection in data set [1] amounted to 58.4%; in [3], 55.2%; in [5] it was 17.6%; in data set [6], 38.2%; in data set [7] it was 54.5%. Also, the Rate in data set [2] amounted to 26.8 nmol/mg/min. Besides, the kinact/KI in [4] was 334 M⁻¹ s⁻¹. The kinact in [8] was found to be 2.59 min⁻¹. Moreover, the negative logarithm of the Kd (pKd) in data set [9] is 3.89.

For the compound `CC(=O)N(O)c1ccc2c(c1)Cc1cc(Br)ccc1-2`, the Protection is 26.9% in data set [1]; 34.7% in data set [3]; 0% in data set [5]; 6.6% in [6]; 31.1% in data set [7]. This compound came in with a Rate in [2] of 20.5 nmol/mg/min. Further, the kinact/KI in [4] amounted to 620 M⁻¹ s⁻¹. The inactivation rate constant (kinact) in [8] is 0.22 min⁻¹. Moreover, the pKd in data set [9] is 5.23.
